Screening results deposited in PubChem by several laboratories.
Sampled rows, rich in hits. Any-hit rate of the full collection: about 6.5%.
Calb biofilm kill: kills Candida albicans biofilms. C. albicans biofilm + clotrimazole, Alamar Blue. inhibition, % at 6 µM. 0.14% of 85,000 active;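 active means inhibition above 20%; inactive means inhibition below 20%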;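 further: preformed 24 hr biofilms exposed to compound for 48 hr; 0% = biofilm without compound and 100% = blank killed by clotrimazole plus chlorhexidine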
Ecoli WT expand: E. coli BW25113 growth inhibition, expanded screen. growth inhibition, % at 100 µM. AID 710. OD600 absorbance. 0.15% of 98,000 active;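 active means growth inhibition above about 50% at one test dose, limit read from the data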;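 further: growth measured after 20 h incubation at 37 °C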
tolC growth inh: growth inhibitors of E. coli BW25113 tolC mutant; OD615; growth inhibition, % at 10 µM (by protocol); 2.2% of 65,000 active; AID 573;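 active means growth inhibition at or above a cutoff equal to the mean over every tested compound plus 3 SD, cut at about 60% in these data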;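 further: growth measured after 20 h incubation at 37 °C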
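Test system – E. coli BW25113 ΔtolC::kan, tolC deletion mutant strain · Detection – OD at 615 nm · Buffer or medium – LB with kanamycin 50 µg/mL · Times – 20 h compound exposure of bacteria at 37 °C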
PostGolgi yeast: growth inhibition of a yeast mutant, post-Golgi transport screen | post-Golgi transport phenotypic cell assay | inhibition, % at 10 µM | 0.9% of 98,000 active;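 further: yeast cells grown in 1536-well plates; yeast grown about 18 h at 30C before absorbance read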
PostGolgi ctrl: inhibits growth of the yeast control strain | inhibition, % at 10 µM | efflux-deficient yeast background strain, growth absorbance A615, 16 h | 5% of 98,000 active
Pyk2 oligo antag: Pyk2 (human) oligomerization antagonism. Q14289. Q293 cells, Pyk2 FERM NanoBiT luminescence; hits give low values. z-score (the deposit names both 25 µM and 10 µM). 0.83% of 99,000 active. AID 1347419;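 active means Z-score of -3 or lower, scaled per plate to the spread of control and sample wells; inactive means z-score above -3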;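 further: negative z-score means lost luminescence so less FERM oligomerization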
Target sequence (Q14289 whole entry, looked up): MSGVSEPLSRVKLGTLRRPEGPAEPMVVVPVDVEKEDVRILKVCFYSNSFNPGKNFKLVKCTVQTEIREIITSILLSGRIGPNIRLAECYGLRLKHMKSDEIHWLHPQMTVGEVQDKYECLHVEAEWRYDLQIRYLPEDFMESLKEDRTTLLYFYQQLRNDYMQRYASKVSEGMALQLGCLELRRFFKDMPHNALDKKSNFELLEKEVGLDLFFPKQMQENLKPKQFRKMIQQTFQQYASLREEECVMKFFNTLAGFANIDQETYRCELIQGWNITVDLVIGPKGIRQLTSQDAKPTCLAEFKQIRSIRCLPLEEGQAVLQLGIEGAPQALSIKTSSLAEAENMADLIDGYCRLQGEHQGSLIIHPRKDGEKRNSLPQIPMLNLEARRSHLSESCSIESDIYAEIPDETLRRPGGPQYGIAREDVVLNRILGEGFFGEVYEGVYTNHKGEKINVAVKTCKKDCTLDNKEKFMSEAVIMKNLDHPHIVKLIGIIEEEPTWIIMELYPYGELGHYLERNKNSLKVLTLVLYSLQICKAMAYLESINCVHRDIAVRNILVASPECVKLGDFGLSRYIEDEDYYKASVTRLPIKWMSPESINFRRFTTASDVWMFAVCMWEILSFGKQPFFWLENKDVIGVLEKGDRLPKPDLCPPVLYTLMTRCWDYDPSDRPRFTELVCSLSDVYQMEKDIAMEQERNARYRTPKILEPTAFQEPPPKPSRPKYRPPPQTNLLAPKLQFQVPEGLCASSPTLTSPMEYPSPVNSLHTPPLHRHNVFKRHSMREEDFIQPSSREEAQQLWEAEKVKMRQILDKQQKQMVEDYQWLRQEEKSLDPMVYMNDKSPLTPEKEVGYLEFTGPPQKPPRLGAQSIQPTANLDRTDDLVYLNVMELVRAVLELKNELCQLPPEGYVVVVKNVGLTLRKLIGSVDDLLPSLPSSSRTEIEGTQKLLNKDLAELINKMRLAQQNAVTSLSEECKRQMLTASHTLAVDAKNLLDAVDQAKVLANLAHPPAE
The depositor's hits bear a star. Unless noted, no stated cut-off is given here; in the data, active means inhibition above about 30%; inactive means the rest.

Screening C=CCN(CC=C)c1nc2ccccc2nc1C(C#N)C(=O)OCCOC (stereo not drawn) returned Calb biofilm kill 3, Ecoli WT expand -1, tolC growth inh 32, PostGolgi yeast 5, PostGolgi ctrl 17 and Pyk2 oligo antag 1.4.
For COc1ccc(OCC(=O)Nc2cccc(-c3nc4ccccc4[nH]3)c2)cc1 the results were Ecoli WT expand 3, PostGolgi yeast -5, PostGolgi ctrl 17 and Pyk2 oligo antag -2.6.
`Cc1nc(Nc2ccc(F)cc2)[nH]c(=O)c1CCC(C)C` gave Calb biofilm kill 7, Ecoli WT expand -3, tolC growth inh 31, PostGolgi yeast 3, PostGolgi ctrl 32* and Pyk2 oligo antag -0.08.
For O=C(CSc1nnc(-c2ccccc2)n1-c1ccccc1)N1c2ccccc2Sc2ccccc21 the results were Ecoli WT expand -3, PostGolgi yeast -1, PostGolgi ctrl 2 and Pyk2 oligo antag -2.5.
Cc1cc2nnc(SCCCCN3C(=O)c4ccccc4C3=O)n2c2ccccc12 was read as Ecoli WT expand -17, PostGolgi yeast -1 and PostGolgi ctrl 22.
`Cc1ccccc1NC(=O)C1CCCN1S(=O)(=O)c1cccc2cccnc12` (stereo not drawn) gave Calb biofilm kill 12, Ecoli WT expand 4, tolC growth inh 3, PostGolgi yeast -6 and PostGolgi ctrl 15.
For Cc1cc(NC(=O)C23CCC(C)(c4nc5cc(Cl)c(Cl)cc5nc42)C3(C)C)no1 (stereo not drawn) the results were Calb biofilm kill 3 and tolC growth inh -13.
Screening COc1cccc(N2CC(C(=O)Nc3ccc(C(=O)OC(C)C)cc3)CC2=O)c1 (stereo not drawn) returned Calb biofilm kill 2, Ecoli WT expand -8, tolC growth inh 62*, PostGolgi yeast 3, PostGolgi ctrl 12 and Pyk2 oligo antag -0.64.
`Cc1c(-c2ccccc2)nc2ccccc2c1C(=O)Oc1ccc([N+](=O)[O-])cc1` gave Ecoli WT expand -17, PostGolgi yeast 6, PostGolgi ctrl 7 and Pyk2 oligo antag 0.89.
Screening Nc1nc(Cl)cc(N2CCC(c3cc(-c4ccc(Cl)cc4)n[nH]3)CC2)n1 returned Ecoli WT expand 0, PostGolgi yeast 16, PostGolgi ctrl 102* and Pyk2 oligo antag -1.8.
`Cc1cccc(C)c1NC(=O)CNc1ccccc1` gave Calb biofilm kill 8, Ecoli WT expand 6, tolC growth inh 0, PostGolgi yeast 3, PostGolgi ctrl 37* and Pyk2 oligo antag -0.45.
Screening NC(=O)c1cc(-c2ccccc2)nc(N2CCOCC2)n1 returned Calb biofilm kill 5, Ecoli WT expand 2, tolC growth inh 9, PostGolgi yeast 15, PostGolgi ctrl 5 and Pyk2 oligo antag -0.59.
Screening O=c1[nH]c(NCCO)nc2c1C1(CCCCC1)Cc1ccccc1-2 returned Calb biofilm kill 9, Ecoli WT expand 5, tolC growth inh 19, PostGolgi yeast -2, PostGolgi ctrl 31* and Pyk2 oligo antag -1.4.
`O=C(NC(C(=O)c1ccccc1)N1CCOCC1)c1ccccc1` (stereo not drawn) gave Ecoli WT expand 3, tolC growth inh 3, PostGolgi yeast 0, PostGolgi ctrl 0 and Pyk2 oligo antag -0.12.
Cc1ccc(C(c2nnnn2Cc2ccccc2)N2CCN(Cc3ccccc3)CC2)cc1 (stereo not drawn) was read as Calb biofilm kill 5 and Pyk2 oligo antag -2.2.
Screening O=C1C(=O)c2ccc(-c3ccccc3)cc2-c2ccccc21 returned Calb biofilm kill 6 and Pyk2 oligo antag -4.8*.
`Cc1ccc(-c2nc(NC(=O)CSc3nnnn3-c3ccccc3)ns2)cc1` gave Calb biofilm kill 2, Ecoli WT expand -8, tolC growth inh 18, PostGolgi yeast 5, PostGolgi ctrl 48* and Pyk2 oligo antag -1.2.
COc1ccc(NC(=O)c2cn(-c3ccccc3)nc2-c2cc3ccccc3o2)cc1 was read as Ecoli WT expand -16, PostGolgi yeast 7, PostGolgi ctrl 23 and Pyk2 oligo antag -4.5*.
For CC(C)(C)c1cc(CNC2CS(=O)(=O)C[C@@H]2O)cc(C(C)(C)C)c1O (stereo partly drawn) the results were Calb biofilm kill 4, Ecoli WT expand 5, tolC growth inh 6, PostGolgi yeast -5, PostGolgi ctrl 4 and Pyk2 oligo antag -0.49.
CC12CCC(c3c(C(=O)Nc4nccs4)nn(-c4ccccc4)c31)C2(C)C (stereo not drawn) was read as Calb biofilm kill 1, Ecoli WT expand -7, tolC growth inh 25, PostGolgi yeast 39*, PostGolgi ctrl 1 and Pyk2 oligo antag -2.5.
Screening O=C(CCSc1ccc(Cl)c(Cl)c1)NC12CC3CC(CC(C3)C1)C2 returned Ecoli WT expand -18, PostGolgi yeast 1, PostGolgi ctrl 39* and Pyk2 oligo antag 0.02.
For CCOC(=O)n1c(=O)oc2cc(S(=O)(=O)N3CCOCC3)ccc21 the results were Calb biofilm kill -3, Ecoli WT expand 5, tolC growth inh -11, PostGolgi yeast -6, PostGolgi ctrl 16 and Pyk2 oligo antag 0.87.
